hiPSC survival – enhancers of human iPSC single-cell survival. survival enhancement, % at 20 µM. AID 602274. 0.044% of 360,000 active. hiPSC single-cell survival, ATPlite luminescence; 100% = ROCK inhibitor wells, 0% = DMSO; in the data active = survival enhancement above about 18%;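 note: cells exposed to compounds for 16 hours before the ATP read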
SENP1 FRET inh – inhibitors of human SENP1 SUMO protease catalytic domain. Q9P0U3. recombinant SENP1 catalytic domain, CyPet-SUMO1-YPet FRET cleavage. inhibition, % at 10 µM. 0.21% of 360,000 active. AID 624204;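 active = inhibition at least 30% at 10 µM, raw YFP signal under a set limit, fluorescence ratio 0.5 to 1.5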;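 note: 0% = enzyme with DMSO and 100% = no enzyme wells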
Target sequence (Q9P0U3 419-644 limits assumed): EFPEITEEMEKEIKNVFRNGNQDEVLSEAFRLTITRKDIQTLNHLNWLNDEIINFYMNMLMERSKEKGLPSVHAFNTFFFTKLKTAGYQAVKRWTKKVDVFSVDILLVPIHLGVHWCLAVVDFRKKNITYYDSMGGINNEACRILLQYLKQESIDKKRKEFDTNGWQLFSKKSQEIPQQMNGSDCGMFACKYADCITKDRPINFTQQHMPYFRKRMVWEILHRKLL
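Material – human SENP1 catalytic domain · Input – SENP1 enzyme, 20 pM final · Compound dosing – single concentration of 10 µM compound, 0.5% DMSO final · Timing – enzyme reaction for 50 min at room temperature, dark · Measured by – FRET fluorescence in CFP and YFP emission channels · Control set – no-enzyme wells low, DMSO-plus-enzyme wells high control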
ABCB6 inh 2 – human ABCB6 transporter inhibition; Q9NP58; K562-ABCB6 porphyrin accumulation, flow cytometry, 1 h; active compounds read low; fluorescence ratio to DMSO, % at 10 µM; 0.19% of 360,000 active; AID 602162;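 active = fluorescence ratio to DMSO below 75%, the collection mean minus 3 SD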;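 note: signal is porphyrin accumulated inside mitochondria; 100% equals median channel fluorescence of DMSO control wells; lower ratio means ABCB6 inhibition with less porphyrin fluorescence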
FAS-TE inh – blocks the thioesterase domain of human fatty acid synthase. recombinant FAS-TE, OMFH fluorogenic substrate, fluorescence endpoint. inhibition, % at 15 µM. 0.67% of 360,000 active;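 active = compounds whose normalised, plate-corrected inhibition of enzyme fluorescence in the single-dose primary screen is 50% or more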;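 note: 0% = DMSO with enzyme and 100% = substrate without enzyme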
The depositor's hits bear a star. Shown are actives, neighbours in structure and some others; about 1.1% of the full set was active somewhere.

Screening COc1cc(/C=C/c2ccc3cccc([N+](=O)[O-])c3n2)ccc1OCC#N returned hiPSC survival -2, SENP1 FRET inh 4, ABCB6 inh 2 97 and FAS-TE inh 53*.
CCOC(=O)c1c(NC(=O)COC(=O)c2cnccn2)sc(C)c1C was read as hiPSC survival 0, SENP1 FRET inh 0, ABCB6 inh 2 84 and FAS-TE inh -1.
For O=C(Nc1nc(-c2ccc(S(=O)(=O)N3CCCC3)cc2)cs1)c1cccs1 the results were hiPSC survival -1, SENP1 FRET inh -3, ABCB6 inh 2 92 and FAS-TE inh 52*.
For Cc1ccc(Cc2c(-c3ccc(F)cc3)nc3c(C)cc(Br)cn23)cc1 the results were hiPSC survival 0, SENP1 FRET inh 40*, ABCB6 inh 2 92 and FAS-TE inh 16.
For Oc1ccc(-c2nc3ncccn3c2Nc2ccc3c(c2)OCCO3)cc1 the results were hiPSC survival -1, SENP1 FRET inh 13, ABCB6 inh 2 98 and FAS-TE inh 11.
O=C1C=CC(O)C2(CO)OC12 (stereo not drawn) was read as hiPSC survival -2, SENP1 FRET inh 1, ABCB6 inh 2 98 and FAS-TE inh -8.
For CC(=O)c1ccc(NC(=O)/C(=C\c2ccc(F)cc2)NC(=O)c2ccco2)cc1 the results were hiPSC survival 1, SENP1 FRET inh 3, ABCB6 inh 2 74* and FAS-TE inh -1.
`O=C(Oc1ccc(Br)cc1C(=S)N1CCCCC1)c1cc([N+](=O)[O-])cc([N+](=O)[O-])c1` gave hiPSC survival 2, SENP1 FRET inh 4, ABCB6 inh 2 86 and FAS-TE inh 53*.
Screening CCCCOc1cccc(-c2cc(C(=O)NNC(=S)NCC)c3ccccc3n2)c1 returned hiPSC survival -2, SENP1 FRET inh 6, ABCB6 inh 2 102 and FAS-TE inh 74*.
CCC(=O)N1CCN(c2ccccc2NC(=O)c2ccc(-c3cccc([N+](=O)[O-])c3)o2)CC1 was read as hiPSC survival 2, SENP1 FRET inh -1, ABCB6 inh 2 97 and FAS-TE inh 51*.
For O=C1[C@H]2[C@@H](c3ccc(Cl)cc3)N3C(=O)N(c4cccc(Cl)c4)C(=O)[C@@]3(Cc3ccc(Cl)cc3)[C@H]2C(=O)N1C1CCCCC1 the results were hiPSC survival -1, SENP1 FRET inh 2, ABCB6 inh 2 98 and FAS-TE inh 94*.
O=C(NCc1ccco1)c1cc([N+](=O)[O-])ccc1N1CCCCC1 was read as hiPSC survival 1, SENP1 FRET inh -1, ABCB6 inh 2 102 and FAS-TE inh 14.
For COc1ccc(NC(=O)C(C)(C)Oc2ccc(Cl)cc2)cn1 the results were hiPSC survival 0, SENP1 FRET inh 0, ABCB6 inh 2 101 and FAS-TE inh -6.
For O=C(O/N=C(\c1ccccc1)c1ccccn1)c1ccc(Cl)c(Cl)c1 the results were hiPSC survival 2, SENP1 FRET inh 3, ABCB6 inh 2 101 and FAS-TE inh 19.
COc1ccc(Cl)cc1S(=O)(=O)NC(C)C(=O)NCCN1CCOCC1 (stereo not drawn) was read as hiPSC survival 0, SENP1 FRET inh 1, ABCB6 inh 2 96 and FAS-TE inh 3.
Screening CN(C)C(=O)OCC1COc2ccccc2O1 (stereo not drawn) returned hiPSC survival -1, SENP1 FRET inh 1, ABCB6 inh 2 85 and FAS-TE inh 0.
For Cc1ccccc1NC(=O)c1cc(=O)c2ccccc2o1 the results were hiPSC survival -3, SENP1 FRET inh 2, ABCB6 inh 2 103 and FAS-TE inh -1.
`O=[N+]([O-])c1cccc(S(=O)(=O)N/N=C\c2ccc3c(c2)OCO3)c1` gave hiPSC survival 0, SENP1 FRET inh 2, ABCB6 inh 2 108 and FAS-TE inh 7.
For CCc1ccc([C@@H]2CC=C(C(=O)O)[C@H](c3ccc(F)cc3)N2S(=O)(=O)c2ccc(C)cc2)cc1 the results were hiPSC survival 2, SENP1 FRET inh 1, ABCB6 inh 2 100 and FAS-TE inh 2.
`Cn1nc(C(F)(F)F)c(C(=O)Nc2ccc(F)cc2F)c1Oc1cccc(Cl)c1` gave hiPSC survival 9, SENP1 FRET inh 2, ABCB6 inh 2 97 and FAS-TE inh 23.
CCOC(=O)c1c(C)nc2sc3c(c2c1-c1ccc(OC)cc1)NC(c1ccccc1)NC3=O (stereo not drawn) was read as hiPSC survival 26*, SENP1 FRET inh -22, ABCB6 inh 2 95 and FAS-TE inh 0.
O=C(Nc1cccc(C(=O)O)c1)/C(=C\c1ccccc1)NC(=O)c1ccco1 was read as hiPSC survival 6, SENP1 FRET inh 0, ABCB6 inh 2 98 and FAS-TE inh 0.

Bioassay records (PubChem BioAssay)
